# Data: ChEMBL document CHEMBL4428023, “1,4-Dihydropyridines Active on the SIRT1/AMPK Pathway Ameliorate Skin Repair and Mitochondrial Function and Exhibit Inhibition of Proliferation in Cancer Cells” (J Med Chem, 2016)
# The source made the active and inactive calls. The calls are words filed in the database; no cut-off is given here.
# How the values were obtained:
# [1] = molecular target: 3',5'-cyclic-AMP phosphodiesterase 4D (Homo sapiens) (UniProt Q08499); assay: Inhibition of recombinant human PDE4D assessed as phosphate release using cAMP as substrate at 50 uM after 60 mins by malachite green assay
# How it was run: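 Recombinant human PDE4D (20 mU) in 10 mM Tris-HCl pH 7.4 with cAMP substrate. Compounds at 50 µM in DMSO; rolipram 10 µM as positive control. Incubated 60 min at 37 °C, then phosphate release measured by malachite green absorbance at 620 nm. Mean of three determinations.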
# HaCaT [2] = assay: Activation of AMPK/SIRT1 in human HaCaT cells assessed as nitric oxide production at 1 uM incubated for 1 hr by DAF-2D staining-based fluorescence assay; assay type: cell-based
# How it was run: (§1)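 HaCaT keratinocytes grown in DMEM with 10% FBS and antibiotics. Cells treated 1 h (single-point 1 µM; dose-response at 5, 25, 50 µM). 5 µM DAF-2D added to complete medium. Cells then washed in PBS, trypsinized and analysed by flow cytometry for DAF fluorescence (ex 485/em 538 nm). Read-out is % DAF-positive cells relative to DMSO control.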
# HaCaT [3] = assay: Activation of AMPK/SIRT1 in human HaCaT cells assessed as nitric oxide production incubated for 1 hr by DAF-2D staining-based fluorescence assay; assay type: cell-based; how it was run: as §1
# HaCaT [4] = assay: Activation of AMPK/SIRT1 in human HaCaT cells assessed as nitric oxide production at 10 uM incubated for 1 hr in presence of compound C by DAF-2D staining-based fluorescence assay; assay type: cell-based
# How it was run: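 HaCaT cells in DMEM with 10% FBS. DHP (10 µM) given for 1 h alone or together with 10 µM AMPK inhibitor compound C or 10 µM SIRT1 inhibitor EX-527. Intracellular NO read by flow cytometry after loading with 5 µM DAF-2D in medium (ex 485/em 538 nm). Expressed as % DAF-positive cells versus DMSO.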
# [5] = molecular target: T1, NAD-dependent protein deacetylase sirtuin-1 (Homo sapiens) (UniProt Q96EB6); assay: Activation of SIRT1 in […] at 1 uM by fluorimetric assay; assay type: cell-free; settings: HaCaT, TDE = time-dependent effect
# T1 sequence (whole entry): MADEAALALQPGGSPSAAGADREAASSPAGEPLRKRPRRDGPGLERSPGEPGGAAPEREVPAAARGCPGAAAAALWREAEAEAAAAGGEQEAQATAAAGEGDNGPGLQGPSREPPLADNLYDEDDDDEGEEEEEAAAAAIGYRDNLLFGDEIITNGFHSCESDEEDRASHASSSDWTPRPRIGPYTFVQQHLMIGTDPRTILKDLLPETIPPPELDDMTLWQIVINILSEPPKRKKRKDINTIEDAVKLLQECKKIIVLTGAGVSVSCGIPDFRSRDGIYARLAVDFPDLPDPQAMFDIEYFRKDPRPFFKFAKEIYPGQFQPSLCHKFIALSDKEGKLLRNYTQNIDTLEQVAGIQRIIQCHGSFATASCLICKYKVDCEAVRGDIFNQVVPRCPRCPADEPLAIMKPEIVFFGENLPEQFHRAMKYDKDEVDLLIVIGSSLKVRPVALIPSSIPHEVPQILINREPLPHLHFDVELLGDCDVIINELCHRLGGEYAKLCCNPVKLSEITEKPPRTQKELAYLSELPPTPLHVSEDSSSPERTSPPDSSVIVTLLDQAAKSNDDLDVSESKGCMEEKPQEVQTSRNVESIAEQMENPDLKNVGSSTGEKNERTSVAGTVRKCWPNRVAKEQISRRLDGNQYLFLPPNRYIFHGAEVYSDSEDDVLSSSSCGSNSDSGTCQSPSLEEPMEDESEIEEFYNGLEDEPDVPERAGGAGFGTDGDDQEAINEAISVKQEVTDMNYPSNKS
# Mus musculus = assay: Wound healing activity in CD1 mouse assessed as increased wound closure at 1 uM administered topically on wound everyday for 14 days by biopsy punch assay; assay type: functional, organism-based
# How it was run: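 Male CD1 mice, 8 weeks old, anaesthetized i.p. with medetomidine 1 mg/kg plus ketamine 75 mg/kg, then biopsy-punch wounded. Compound (1 µM) in 20 µL saline applied directly to the wound daily for 14 days; solvent-treated group as control. Epithelial gap and % wound closure followed over time.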
# C2C12 [6] = assay: Activation of AMPK/SIRT1 in mouse C2C12 cells assessed as increase in mitochondrial density at 30 uM after 16 hrs by Mitotracker Green staining-based confocal microscopy in presence of compound C; assay type: cell-based
# How it was run: (§2)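 C2C12 myoblasts plated overnight, then in serum-free HBSS pH 7.4 and treated 16 h at 30 µM, alone or with 5 µM inhibitor (EX-527 or compound C). Mitotracker Green at 200 nM final was added for the last 30 min. Cells were fixed in 4% paraformaldehyde, permeabilized with Triton X-100 and imaged by confocal microscopy with fixed settings. Alternatively, mitochondrial fluorescence was quantified in plates.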
# C2C12 [7] = assay: Activation of AMPK/SIRT1 in mouse C2C12 cells assessed as increase in mitochondrial density at 30 uM after 16 hrs by Mitotracker Green staining-based confocal microscopy in presence of EX-527; assay type: cell-based; how it was run: as §2
# Cavia porcellus = species: Cavia porcellus; assay: Antagonist activity at calcium channel in guinea pig smooth muscle assessed as inhibition of calcium-induced contraction in K+-depolarized aortic strips at 50 uM
# How it was run: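 Guinea-pig isolated aortic strips depolarized with 80 mM K+; read-out is percent inhibition of calcium-induced contraction.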
# M14 = assay: Antiproliferative activity against human M14 cells assessed as cell viability after 72 hrs by MTT assay; assay type: functional, cell-based; settings: M14, 72 h
# How it was run: (§3)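 Cells grown in RPMI with 10% fetal calf serum and penicillin, seeded in sextuplicate at 3 × 10^3 cells/well. After 24 h, cells were exposed 72 h to 5–200 µM. Viability was measured by MTT and expressed as treated/untreated × 100. IC50 was calculated from three independent experiments, reported as mean ± SD.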
# A549 = assay: Antiproliferative activity against human A549 cells assessed as cell viability after 72 hrs by MTT assay; assay type: functional, cell-based; settings: A549, 72 h; how it was run: as §3
# NCI-H1299 = assay: Antiproliferative activity against human NCI-H1299 cells assessed as cell viability after 72 hrs by MTT assay; assay type: functional, cell-based; settings: NCI-H1299, 72 h; how it was run: as §3
# HCT-116 = assay: Antiproliferative activity against human HCT116 cells assessed as cell viability after 72 hrs by MTT assay; assay type: functional, cell-based; settings: HCT-116, 72 h; how it was run: as §3
# Caov-3 cell line = assay: Antiproliferative activity against human Caov3 cells assessed as cell viability after 72 hrs by MTT assay; assay type: functional, cell-based; settings: Caov-3, 72 h; how it was run: as §3
# [8] = molecular target: T1, NAD-dependent protein deacetylase sirtuin-1 (Homo sapiens); assay: Activation of full-length GST-tagged recombinant human SIRT1 assessed as enzyme activity obtained with subtraction of intrinsic fluorescence using p53-based untagged peptide as substrate at 50 uM after 30 mins by SIRTainty assay
# [9] = molecular target: T1, NAD-dependent protein deacetylase sirtuin-1 (Homo sapiens); assay: Activation of full-length GST-tagged recombinant human SIRT1 assessed as enzyme activity obtained without subtraction of intrinsic fluorescence using p53-based untagged peptide as substrate at 50 uM after 30 mins by SIRTainty assay
# Sequence of 3',5'-cyclic-AMP phosphodiesterase 4D (Homo sapiens) (Q08499 whole entry): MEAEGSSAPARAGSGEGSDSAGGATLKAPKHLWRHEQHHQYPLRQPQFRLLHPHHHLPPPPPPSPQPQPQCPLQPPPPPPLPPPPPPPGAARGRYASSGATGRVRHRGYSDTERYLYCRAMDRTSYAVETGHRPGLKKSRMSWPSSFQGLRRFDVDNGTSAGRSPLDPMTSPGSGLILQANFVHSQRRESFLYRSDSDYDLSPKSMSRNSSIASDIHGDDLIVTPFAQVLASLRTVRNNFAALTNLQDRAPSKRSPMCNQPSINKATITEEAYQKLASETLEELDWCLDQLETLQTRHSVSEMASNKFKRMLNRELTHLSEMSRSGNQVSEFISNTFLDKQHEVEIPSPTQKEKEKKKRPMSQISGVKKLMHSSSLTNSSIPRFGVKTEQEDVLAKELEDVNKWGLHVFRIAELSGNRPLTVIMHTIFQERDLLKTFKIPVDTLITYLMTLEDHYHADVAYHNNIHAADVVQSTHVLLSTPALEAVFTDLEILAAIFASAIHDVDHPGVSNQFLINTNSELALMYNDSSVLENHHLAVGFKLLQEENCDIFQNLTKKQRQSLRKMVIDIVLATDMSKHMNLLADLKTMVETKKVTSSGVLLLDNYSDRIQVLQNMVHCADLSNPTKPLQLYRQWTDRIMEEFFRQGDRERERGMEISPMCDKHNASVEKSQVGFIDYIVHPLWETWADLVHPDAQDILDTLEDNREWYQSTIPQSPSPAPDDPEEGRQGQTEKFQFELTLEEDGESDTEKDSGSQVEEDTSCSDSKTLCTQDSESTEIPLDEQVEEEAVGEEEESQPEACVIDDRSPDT
structure (smiles),measurement,setting,value
CCOC(=O)C1=CN(C(=O)c2ccccc2)C=C(C(=O)OCC)C1c1ccccc1,inhibition,[1],inactive
same,Activity,HaCaT [2],Active
same,Activity,HaCaT [3],Dose-dependent effect
same,Activity,HaCaT [4],inactive
same,Activity,[5],Tde
same,Activity,Mus musculus,Active
same,Activity,C2C12 [6],inactive
same,Activity,C2C12 [7],inactive
same,inhibition,Cavia porcellus,12%
same,IC50,M14,153 µM
same,IC50,A549,169 µM
same,IC50,NCI-H1299,125 µM
same,IC50,HCT-116,62 µM
same,IC50,Caov-3 cell line,> 200 µM
same,Activity,[8],153%
same,Activity,[9],244%
